This is a sample that favours compounds with a hit; in the whole collection about 3.7% have one here.
KCNQ1 act: potentiators or activators of KCNQ1 channel, primary screen, cell-based, thallium flux, high-throughput; CHO-K1 KCNQ1, thallium flux FluxOR fluorescence; active compounds read high; Potassium voltage-gated channel subfamily KQT member 1 (Homo sapiens), P51787; 310,000 compounds, 0.35% hits; B-score at 10 µM; AID 2648, 2010;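 active = fluorescence ratio B-score, a plate-corrected score, at least three library SD, with initial intensity B-score within 5 SD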
Target sequence (P51787 whole entry, looked up): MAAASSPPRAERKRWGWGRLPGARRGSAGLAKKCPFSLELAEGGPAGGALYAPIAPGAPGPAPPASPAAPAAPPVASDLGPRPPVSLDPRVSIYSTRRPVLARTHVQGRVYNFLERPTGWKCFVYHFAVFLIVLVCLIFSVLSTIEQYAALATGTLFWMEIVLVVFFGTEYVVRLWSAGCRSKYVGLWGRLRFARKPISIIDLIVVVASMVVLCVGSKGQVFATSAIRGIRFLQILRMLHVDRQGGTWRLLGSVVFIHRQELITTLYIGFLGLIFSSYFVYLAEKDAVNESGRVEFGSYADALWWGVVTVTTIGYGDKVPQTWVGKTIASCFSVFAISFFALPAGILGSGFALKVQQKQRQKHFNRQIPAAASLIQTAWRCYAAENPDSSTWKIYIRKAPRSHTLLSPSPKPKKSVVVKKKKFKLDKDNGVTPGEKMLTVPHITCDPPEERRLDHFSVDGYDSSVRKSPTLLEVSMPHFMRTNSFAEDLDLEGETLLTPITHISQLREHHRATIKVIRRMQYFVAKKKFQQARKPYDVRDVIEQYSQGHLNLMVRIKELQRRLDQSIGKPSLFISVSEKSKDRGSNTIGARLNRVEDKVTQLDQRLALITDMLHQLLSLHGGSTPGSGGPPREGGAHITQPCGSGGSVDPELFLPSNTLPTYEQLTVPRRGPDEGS
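Doses: Single concentration per compound, DMSO matched to controls | Test system: KCNQ1-transfected CHO-K1 cells | Timing: 90 min dye loading and 20 min compound exposure, both at room temperature | Measured by: Kinetic FluxOR thallium fluorescence, 10-s 1-Hz baseline, 110-s post-stimulus read | Medium: Assay buffer with matched DMSO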
KCNK3 block: human KCNK3 channel inhibitors, primary screen, CHO cells, FluxOR thallium flux, B-score; AID 602410, 2012; FluxOR fluorescence; active compounds read low; B-score at 10 µM; 340,000 compounds, 0.84% hits; Potassium channel subfamily K member 3 (Homo sapiens), O14649;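 active = B-score under library mean minus 4 SD, starting fluorescence ratio at most library mean plus 5 SD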;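 also: more negative B-score means stronger inhibition of thallium flux through KCNK3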
KCNK9 block: KCNK9 potassium channel inhibitors, primary screen, HEK293 cells, thallium flux | Potassium channel subfamily K member 9 (Homo sapiens), Q9NPC2 | FluxOR thallium flux fluorescence; active compounds read low | B-score at 10 µM | 310,000 compounds, 1.2% hits | AID 488922, 2010;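 active = ratio B-score over 3 SD below the library mean, with starting fluorescence within 5 SD of its mean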;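 also: negative B-score means less thallium flux so channel inhibition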
KCNQ1 inh: inhibitors of human KCNQ1 channel, primary screen, cell-based, thallium flux, high-throughput | Potassium voltage-gated channel subfamily KQT member 1 (Homo sapiens), P51787 | CHO-K1 KCNQ1, FluxOR thallium flux fluorescence; active compounds read high | B-score at 10 µM | 310,000 compounds, 1.3% hits;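 active = compounds whose thallium flux B-score, printed positive for inhibition, exceeds three library SD while starting fluorescence stays within three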;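 also: channel opened by potassium depolarization with thallium stimulus after 20 min compound exposure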
hERG rescue: hERG rescue from dofetilide block, primary screen, cell-based, CHO-hERG, FluxOR thallium flux, dofetilide IC70; dofetilide IC70 present; activation (rescue from dofetilide block), less the hit threshold, % at 10 µM; 310,000 compounds, 0.51% hits; AID 1511, 2009;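 active = activation above the mean of controls blocked by dofetilide plus 5 SD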;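 also: thallium influx through hERG after potassium depolarization seen as dye fluorescence rise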
Kir21 inh: inhibitors of mouse Kir2.1 inward-rectifier potassium channel | HEK293-Kir2.1, FluxOR thallium flux fluorescence; active compounds read low | B-score at 10 µM | 310,000 compounds, 0.85% hits | AID 1672, 2009;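 active = fluorescence ratio B-score at or below minus 3 SD of library scores, with starting-brightness B-score within 2 SD, cut at about -4.2 in these data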;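 also: channel flux triggered by added potassium and thallium sulfate stimulus; B-score of peak minus minimum fluorescence over baseline after thallium stimulus; more negative B-score means stronger Kir2.1 block with less thallium influx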
KCNK9 block conf: KCNK9 potassium channel inhibitors, confirmation, HEK293 cells, thallium flux, duplicate; shares compounds with KCNK9 block; FluxOR thallium flux fluorescence; inhibition, % at 10 µM; 4,900 compounds, 43% hits; AID 492992, 2010;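 active = thallium signal inhibited by more than 5 SD of the compound-free buffer control wells, on both duplicate plates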;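 also: 0% = assay buffer control wells without compound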
Kir21 sel: mouse Kir2.1 channel inhibition, confirmation, selectivity assay for KCNK9 modulator project, cell-based, HEK293, thallium flux. 4,900 compounds, 4% hits. inhibition, % at 10 µM. AID 492993, 2010. Kir2.1 cells, FluxOR thallium flux fluorescence. shares compounds with KCNK9 block;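 active = thallium signal drop more than 5 SD beyond the mean of the no-compound control wells, seen in both duplicate plates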;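 also: signal is fluorescence rise after thallium addition divided by baseline fluorescence; plate controls were assay buffer only for no effect and full block by chlorpromazine control for full effect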
HEK293 Tl ctr: thallium flux in non-induced HEK293 cells, confirmation, counter-screen for KCNK9 inhibitor project, cell-based, second counter screen, non-induced KCNK9-HEK293. inhibition, % at 10 µM. FluxOR thallium flux. shares compounds with KCNK9 block. AID 492997, 2010. 4,900 compounds, 40% hits;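 active = thallium signal drop beyond 5 SD of the untreated control mean, on both duplicate plates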;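 also: plate controls were buffer only IC0 wells for no effect and SID17386958 at its maximal inhibitory level for full effect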
Active calls of the source: *; i = inactive; nt = not tested or not shown.

SMILES	KCNQ1 act	KCNK3 block	KCNK9 block	KCNQ1 inh	hERG rescue	Kir21 inh	KCNK9 block conf	Kir21 sel	HEK293 Tl ctr
COc1ccc(Sc2nnc(Cc3ccccc3)c3ccccc23)cc1	i	i	-15*	i	-7	0.06	i	i	27%*
CCN1/C(=C/C=C/c2sc3ccccc3[n+]2CC)Sc2ccccc21	i	-13*	-24*	i	-21	-1.4	i	i	i
Cc1cc(/C=c2\sc3nc4ccccc4n3c2=O)c(C)n1-c1ccc(C(=O)O)cc1	i	i	i	i	-31	-2.5	i	i	i
COc1cc(OC)c2c(-c3ccccc3)cc(=O)oc2c1C(CCN1CCN(c2ccccc2)CC1)c1ccc(N(C)C)cc1 (stereo not drawn)	i	i	i	i	-14	-0.45	nt	nt	nt
CCN(CC(=O)Nc1ccccc1C(F)(F)F)C(=O)c1ccc2c(c1)NC(=O)CS2	nt	i	nt	nt	nt	nt	nt	nt	nt
O=C(CSc1nnc(NC(=O)c2ccccc2)s1)NC1CCCC1	i	i	i	i	-8	-0.24	nt	nt	nt
COc1ccccc1CCNC(=O)C(=O)NCC1OCCN1S(=O)(=O)c1ccc(C)cc1 (stereo not drawn)	i	i	i	i	-11	-0.75	nt	nt	nt
CN1CCN(c2oc(Cc3cccc4ccccc34)nc2C#N)CC1	i	i	i	i	2	-0.22	nt	nt	nt
CCOc1ccc(N(C)S(=O)(=O)c2cc(-c3cc(C)no3)ccc2C(C)C)cc1	i	i	-9.5*	i	-19	1.2	52%*	i	42%*
CCOC(=O)[C@@H]1[C@H]2COc3ccccc3[C@@H]2N2C(=O)N(c3ccc(C(F)(F)F)cc3)C(=O)[C@@]12C	nt	i	nt	nt	nt	nt	nt	nt	nt
COc1ccc(C(=O)NC(CC(=O)O)c2cc([N+](=O)[O-])ccc2Cl)cc1 (stereo not drawn)	i	i	i	i	-4	1.9	nt	nt	nt
O=C(Nc1nc(-c2cc(Cl)sc2Cl)cs1)c1cccs1	i	-12*	-8.9*	i	-13	0.94	50%*	i	i
O=C(N/N=C/c1ccccn1)c1cccc(S(=O)(=O)N2CCCC2)c1	i	i	i	i	-18	0.79	nt	nt	nt
CN(C)CC/C=C1/c2ccccc2Sc2ccc(Cl)cc21	i	i	i	i	-12	-4.3*	i	i	i
CCc1nnc(NC(=O)C(NC(=O)c2ccccc2Cl)C(C)C)s1 (stereo not drawn)	i	i	i	i	-8	0.96	nt	nt	nt
COc1ccccc1-n1c(SCC(=O)Nc2cccc(S(N)(=O)=O)c2)nc2ccccc2c1=O	i	i	-8.4*	i	-16	-2.3	34%*	i	i
CCOc1ccc(CSC(=N)N)cc1Cl	i	i	i	i	-12	-0.5	nt	nt	nt
O=C(N/N=C/c1ccc(O)cc1O)c1ccc(CN2C(=O)c3cccc4cccc2c34)cc1	i	-12*	-12*	i	-12	0.34	37%*	i	33%*
COc1ccc(Cl)cc1Nc1ncnc2sc(C)c(S(=O)(=O)N3CCC(C)CC3)c12	i	i	-9.7*	i	-11	-1.2	48%*	i	34%*
Cc1ccc(/C=C/C(=O)N2CCc3ccccc3C2)cc1	i	i	i	i	-8	0.97	nt	nt	nt
CCOC(=O)c1cc(-c2ccc(/C=C3/C(=O)N(c4ccc(C(=O)O)cc4)N=C3C)o2)ccc1Cl	i	i	i	i	-15	1.7	i	i	i
COc1cc(/C=N/NC(=O)C(=O)/C=C2\NC3(CCCC3)Cc3ccccc32)ccc1O	i	i	-11*	i	-7	2.5	44%*	i	28%*
Fc1ccc(Cn2c(SCc3ccc(F)c(C(F)(F)F)c3)nnc2C(F)(F)F)cc1	i	i	-10*	i	-10	-0.37	42%*	i	44%*
CCN(CC)S(=O)(=O)c1ccc2c(c1)nc(SC(C)C(=O)NCC1CCCO1)n2CC (stereo not drawn)	i	i	i	i	-11	0.39	i	i	i
CC(=O)c1cc(CC=C(C)C)c(O)cc1O	i	i	-8.6*	i	-10	1.2	27%*	i	i
SMILES	KCNQ1 act	KCNK3 block	KCNK9 block	KCNQ1 inh	hERG rescue	Kir21 inh	KCNK9 block conf	Kir21 sel	HEK293 Tl ctr
Cc1cccc(NC(=O)CN2CCc3cc4c(cc3C2C)OCCCO4)c1 (stereo not drawn)	i	i	i	i	-13	0.81	i	i	i
Cc1ccc(CCNS(=O)(=O)c2ccc(C)cc2)cc1	i	i	i	i	-8	0.03	nt	nt	nt
Cc1nc(N(C)Cc2ccccc2)c2nnn(Cc3ccccc3)c2n1	i	i	i	i	-14	0.96	i	i	i
O=C(Nc1ccc(Cl)cn1)c1cccc2c(Br)cccc12	i	i	-17*	i	-7	-0.56	71%*	i	42%*
Cc1ccc(Cl)cc1N1CCN(CC(O)COCc2ccco2)CC1 (stereo not drawn)	i	i	i	i	-11	1.6	i	i	i
Cc1snc(SCc2ccc(Cl)cc2)c1C#N	i	i	i	i	-7	-1.5	nt	nt	nt
Cc1ccc(-c2cc(-c3n[nH]c(=S)n3C)c3ccccc3n2)cc1	i	i	i	i	-15	2.1	nt	nt	nt
CS(=O)(=O)N(CC(=O)N1CCN(c2ccccc2)CC1)c1ccc(Cl)c(C(F)(F)F)c1	i	i	i	i	-7	1.6	i	i	i
COc1ccc(-c2ccnc3c(Br)c(C)nn23)cc1	nt	i	nt	nt	nt	nt	nt	nt	nt
Cc1ccc(OCCn2c(=S)[nH]c3ccccc32)c(C(C)C)c1	i	i	i	i	-10	-1.8	i	42%*	i

Assay outcomes deposited in PubChem BioAssay by Johns Hopkins Ion Channel Center.
